In ChEMBL document CHEMBL4152211, “Discovery of novel Methylsulfonyl phenyl derivatives as potent human Cyclooxygenase-2 inhibitors with effective anticonvulsant action: Design, synthesis, in-silico, in-vitro and in-vivo evaluation” (Eur J Med Chem, 2018):
The source made the active and inactive calls. The calls are words filed in the database; no cut-off is given here.

Key:
[1] = target: T1, Prostaglandin G/H synthase 1 (Ovis aries) (UniProt P05979); test: Inhibition of ovine COX1 at 10 uM using arachidonic acid as substrate preincubated for 5 mins followed by substrate addition and measured after 2 mins by ADPH probe-based fluorescence assay relative to control
T1 sequence (whole entry): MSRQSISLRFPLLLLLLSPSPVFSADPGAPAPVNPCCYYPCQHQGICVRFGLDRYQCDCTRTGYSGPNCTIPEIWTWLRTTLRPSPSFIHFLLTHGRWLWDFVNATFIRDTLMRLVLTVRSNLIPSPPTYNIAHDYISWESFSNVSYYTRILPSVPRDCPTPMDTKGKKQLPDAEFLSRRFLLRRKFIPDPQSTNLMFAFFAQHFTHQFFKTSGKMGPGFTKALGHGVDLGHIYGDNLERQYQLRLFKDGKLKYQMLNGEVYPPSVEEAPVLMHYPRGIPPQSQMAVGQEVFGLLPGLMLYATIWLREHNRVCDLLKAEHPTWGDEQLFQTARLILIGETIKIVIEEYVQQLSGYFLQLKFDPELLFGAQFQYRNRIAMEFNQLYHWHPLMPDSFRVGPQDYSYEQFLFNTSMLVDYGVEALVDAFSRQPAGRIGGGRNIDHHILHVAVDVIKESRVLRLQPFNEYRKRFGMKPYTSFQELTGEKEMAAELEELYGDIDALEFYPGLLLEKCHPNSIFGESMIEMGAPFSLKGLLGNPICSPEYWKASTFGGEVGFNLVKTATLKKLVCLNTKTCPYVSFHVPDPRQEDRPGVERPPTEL
Summary of the method: (§1)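 Kit assay in 100 mM Tris-HCl pH 8.0. Enzyme, heme and inhibitor (DMSO stocks) are incubated 5 min at room temperature. ADPH is added, then arachidonic acid starts the reaction. After 2 min, fluorescence is read at ex 535/em 590 nm. Percent inhibition is taken versus the 100% activity well, background wells included. IC50 is derived from percentage inhibition, mean of three independent experiments.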

[2] = target: T2, Prostaglandin G/H synthase 2 (Homo sapiens, UniProt P35354); test: Inhibition of human recombinant COX2 using arachidonic acid as substrate preincubated for 5 mins followed by substrate addition and measured after 2 mins by ADPH probe-based fluorescence assay; summary of the method: as §1
T2 sequence (P35354 whole entry): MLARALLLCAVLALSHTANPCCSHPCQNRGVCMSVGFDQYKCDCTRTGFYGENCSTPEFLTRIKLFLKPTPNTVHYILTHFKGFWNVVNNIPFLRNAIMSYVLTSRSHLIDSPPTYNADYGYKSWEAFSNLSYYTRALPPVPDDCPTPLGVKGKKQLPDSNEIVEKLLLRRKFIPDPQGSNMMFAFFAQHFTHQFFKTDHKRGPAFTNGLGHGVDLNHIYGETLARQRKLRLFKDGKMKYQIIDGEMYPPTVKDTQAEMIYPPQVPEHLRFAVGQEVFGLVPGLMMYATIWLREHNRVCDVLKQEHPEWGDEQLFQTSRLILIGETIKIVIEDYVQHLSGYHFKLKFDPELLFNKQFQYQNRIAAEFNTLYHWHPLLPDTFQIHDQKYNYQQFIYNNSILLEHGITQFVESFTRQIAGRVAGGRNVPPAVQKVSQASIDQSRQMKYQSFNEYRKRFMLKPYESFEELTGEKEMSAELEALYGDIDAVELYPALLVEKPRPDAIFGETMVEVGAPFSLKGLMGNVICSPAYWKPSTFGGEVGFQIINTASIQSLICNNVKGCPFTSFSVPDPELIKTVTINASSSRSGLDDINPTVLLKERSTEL

Mus musculus [3] = test: Anticonvulsant activity in Swiss albino mouse assessed as protection against subcutaneous pentylenetetrazole-induced seizures at 100 mg/kg, ip administered 4 hrs prior to PTZ challenge and measured after 30 mins; type: functional
Summary of the method: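 Male Swiss Albino mice (25–30 g), 6 per group, dosed i.p. with drugs in sterile saline, then challenged with PTZ 85 mg/kg s.c. (CD97), given at 10 ml/kg, 0.5 h or 4 h later. Each animal is observed singly for seizures. Protection is scored as protected/total animals.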

Mus musculus [4] = test: Anticonvulsant activity in Swiss albino mouse assessed as protection against subcutaneous pentylenetetrazole-induced seizures at 5 mg/kg, ip administered 2 hrs prior to PTZ challenge and measured after 30 mins; type: functional; conditions: in the assay text read “30 mg/kg” for “5 mg/kg”
Summary of the method: (§2)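 Mice get a single i.p. dose, then PTZ 85 mg/kg s.c. at 0.5, 1, 2, 3, 4 or 6 h after dosing. Seizure protection is recorded at each interval as percentage of six Swiss Albino mice protected.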

Mus musculus [5] = test: Anticonvulsant activity in Swiss albino mouse assessed as protection against subcutaneous pentylenetetrazole-induced seizures at 5 mg/kg, ip administered 1 hr prior to PTZ challenge and measured after 30 mins; type: functional; conditions: in the assay text read “30 mg/kg” for “5 mg/kg”; summary of the method: as §2
Rattus norvegicus [6] = test: Cognitive enhancing effect in ip dosed PTZ-kindled Wistar rat assessed as exploration preference by novel object recognition test (reference value: 5.7%); type: functional
Rattus norvegicus [7] = test: Anxiolytic activity in ip dosed PTZ-kindled Wistar rat assessed as time spent in light zone by light-dark test (reference value: 3.05 +/- 1.25%); type: functional
Rattus norvegicus [8] = test: Toxicity in Wistar rat assessed as hemoglobin level at 200 mg/kg, po for 14 days (reference value: 12.87 +/- 0.6 g/dl); type: organism-based; conditions: in vivo, 336 h
Rattus norvegicus [9] = test: Toxicity in Wistar rat assessed as neutrophil level at 200 mg/kg, po for 14 days (reference value: 17.33 +/- 3.21%); type: organism-based; conditions: in vivo, 336 h
Rattus norvegicus [10] = test: Toxicity in Wistar rat assessed as monocyte level at 200 mg/kg, po for 14 days (reference value: 2.67 +/- 0.58%); type: organism-based; conditions: in vivo, 336 h
Rattus norvegicus [11] = test: Toxicity in Wistar rat assessed as basophils level at 200 mg/kg, po for 14 days (reference value: 0 +/0%); type: organism-based; conditions: in vivo, 336 h
Rattus norvegicus [12] = test: Toxicity in Wistar rat assessed as effect on SGPT level at 200 mg/kg, po for 14 days; type: organism-based; conditions: in vivo, 336 h
Summary of the method: (§3)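 Normal Wistar rats are given 200 mg/kg orally for 14 days, with vehicle-treated controls. Serum liver markers (SGOT, SGPT, ALP, total protein, total bilirubin) and renal markers (urea, creatinine, uric acid) are then measured, mean ± S.D.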

Rattus norvegicus [13] = test: Toxicity in Wistar rat assessed as effect on alkaline phosphatase level at 200 mg/kg, po for 14 days; type: organism-based; conditions: in vivo, 336 h; summary of the method: as §3
Rattus norvegicus [14] = test: Toxicity in Wistar rat assessed as effect on blood urea level at 200 mg/kg, po for 14 days; type: organism-based; conditions: in vivo, 336 h; summary of the method: as §3
Rattus norvegicus [15] = test: Toxicity in Wistar rat assessed as effect on creatinine level at 200 mg/kg, po for 14 days; type: organism-based; conditions: in vivo, 336 h; summary of the method: as §3

- inhibition [1]: inactive
- IC50 [2]: 2150 nM
Structure (SMILES): Cc1ccc(NC(=S)NNC(=O)Nc2ccc(S(C)(=O)=O)cc2)cc1
- Activity (Mus musculus [3]): 83%
- Activity (Mus musculus [4]): 67%
- Activity (Mus musculus [5]): 67%
- Activity (Rattus norvegicus [6]): 3.9%
- Activity (Rattus norvegicus [7]): 13.3%
- Activity (Rattus norvegicus [8]): 14.15 g/dL
- Activity (Rattus norvegicus [9]): 21.5%
- Activity (Rattus norvegicus [10]): 2.5%
- Activity (Rattus norvegicus [11]): 0.5%
- Activity (Rattus norvegicus [12]): Non-Toxic
- Activity (Rattus norvegicus [13]): Non-Toxic
- Activity (Rattus norvegicus [14]): Non-Toxic
- Activity (Rattus norvegicus [15]): Non-Toxic
